In ChEMBL document CHEMBL1131153, “Metabolites of the angiotensin II antagonist tasosartan: the importance of a second acidic group” (J Med Chem, 1998):

Columns and labels:
[1] = target: T1, Angiotensin II receptor (AT-1) type-1 (Rattus norvegicus, UniProt P29089+P25095); assay: Compound was evaluated for the in vitro inhibition of specific binding of [125I]-A II to Angiotensin II receptor, type 1 from rat adrenal membranes.; type: cell membranes, Membrane
T1 sequence (P29089 whole entry): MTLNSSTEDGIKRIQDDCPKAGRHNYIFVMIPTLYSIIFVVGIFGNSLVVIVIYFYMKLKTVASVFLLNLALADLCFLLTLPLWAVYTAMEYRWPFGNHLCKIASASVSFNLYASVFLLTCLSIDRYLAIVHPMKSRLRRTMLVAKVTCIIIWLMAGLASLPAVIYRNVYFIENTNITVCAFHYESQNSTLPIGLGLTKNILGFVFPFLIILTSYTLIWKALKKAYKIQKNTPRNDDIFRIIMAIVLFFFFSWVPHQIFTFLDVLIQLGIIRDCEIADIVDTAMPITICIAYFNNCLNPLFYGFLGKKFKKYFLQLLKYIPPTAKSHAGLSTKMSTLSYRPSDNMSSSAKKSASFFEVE
T1 sequence (P25095 whole entry): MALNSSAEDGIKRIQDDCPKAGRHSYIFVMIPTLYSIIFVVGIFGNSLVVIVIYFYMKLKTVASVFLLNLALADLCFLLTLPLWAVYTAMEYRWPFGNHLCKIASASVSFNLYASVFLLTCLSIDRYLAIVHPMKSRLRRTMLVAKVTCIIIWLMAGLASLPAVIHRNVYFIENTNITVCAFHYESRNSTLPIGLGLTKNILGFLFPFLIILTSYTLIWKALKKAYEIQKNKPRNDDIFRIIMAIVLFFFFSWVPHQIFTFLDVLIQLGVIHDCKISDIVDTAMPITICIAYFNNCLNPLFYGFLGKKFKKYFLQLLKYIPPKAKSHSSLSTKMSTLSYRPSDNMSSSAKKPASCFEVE

Rattus norvegicus [2] = assay: Compound was evaluated for maximum decrease in mean arterial pressure after an intragastric dose of 1.0 mg/kg in rats; type: functional, Artery
Summary of the method: (§1)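 Goldblatt 2K-1C model: Sprague-Dawley rats (150 g) under pentobarbital (50 mg/kg ip) had the left renal artery clipped with a silver wire (0.2 mm internal diameter). Hypertension developed over 4–7 weeks, then the right carotid was cannulated under pentobarbital and saline infused at 5 µL/min. Dosing by gastric gavage in 0.5% methyl cellulose, 5 mL/kg. MAP recorded for 24 h; maximum fall reported, mean ± SE, 6–12 rats/group.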

Rattus norvegicus [3] = assay: Compound was evaluated for maximum decrease in mean arterial pressure after an intravenous dose of 1.0 mg/kg in rats; type: functional, Artery
Summary of the method: (§2)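 Renal hypertension produced in 150 g Sprague-Dawley rats by clipping the left renal artery (silver wire, 0.2 mm ID), used after 4–7 weeks. Right carotid cannulated under pentobarbital (50 mg/kg ip) with saline infusion at 5 µL/min. Intravenous dosing, then MAP and heart rate monitored over 24 h. Maximum MAP decrease reported as mean ± SE versus vehicle-treated rats.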

Rattus norvegicus [4] = assay: Compound was evaluated for maximum decrease in mean arterial pressure after an intravenous dose of 10.0 mg/kg in rats; type: functional, Artery; summary of the method: as §2
Rattus norvegicus [5] = assay: Compound was evaluated for maximum decrease in mean arterial pressure after an intragastric dose of 10.0 mg/kg in rats; type: functional, Artery; summary of the method: as §1
Rattus norvegicus [6] = assay: Compound was evaluated for maximum decrease in mean arterial pressure after an intragastric dose of 3.0 mg/kg in rats; type: functional, Artery; summary of the method: as §1
Rattus norvegicus [7] = assay: Compound was evaluated for maximum decrease in mean arterial pressure after an intravenous dose of 3.0 mg/kg in rats; type: functional, Artery; summary of the method: as §2
[8] = target: Angiotensin II receptor (AT-1) type-1 (Rattus norvegicus) (UniProt P29089+P25095); assay: Compound was evaluated for the in vitro inhibition of specific binding of [125I]-A II to Angiotensin II receptor, type 1 in rat liver membrane at 100 nM.
Rattus norvegicus [9] = assay: Compound was evaluated for maximum decrease in mean arterial pressure after an intravenous dose of 0.03 mg/kg in rats; type: functional, Artery; summary of the method: as §2
Rattus norvegicus [10] = assay: Compound was evaluated for maximum decrease in mean arterial pressure after an intravenous dose of 0.10 mg/kg in rats; type: functional, Artery; conditions: dose 0.1 mg/kg; summary of the method: as §2
Rattus norvegicus [11] = assay: Compound was evaluated for maximum decrease in mean arterial pressure after an intragastric dose of 0.3 mg/kg in rats; type: functional, Artery; summary of the method: as §1
Rattus norvegicus [12] = assay: Compound was evaluated for maximum decrease in mean arterial pressure after an intravenous dose of 0.1 mg/kg in rats; type: functional, Artery; summary of the method: as §2
Rattus norvegicus [13] = assay: Compound was evaluated for maximum decrease in mean arterial pressure after an intragastric dose of 30.0 mg/kg in rats; type: functional, Artery; summary of the method: as §1
Rattus norvegicus [14] = assay: Compound was evaluated for maximum decrease in mean arterial pressure after an intragastric dose of 0.1 mg/kg in rats; type: functional, Artery; summary of the method: as §1

IC50 [1] | SMILES | MAP (Rattus norvegicus [2]) | MAP (Rattus norvegicus [3]) | MAP (Rattus norvegicus [5]) | MAP (Rattus norvegicus [6]) | MAP (Rattus norvegicus [7]) | further results
6.5 nM | Cc1nc(C)c2ccc(=O)n(Cc3ccc(-c4ccccc4-c4nn[nH]n4)cc3)c2n1 |  |  |  |  |  | 
0.41 nM | Cc1nc(CO)nc2c1c(O)cc(=O)n2Cc1ccc(-c2ccccc2-c2nn[nH]n2)cc1 |  |  |  |  |  | 

Continued, compound first:

SMILES | IC50 [1] | MAP (Rattus norvegicus [2]) | MAP (Rattus norvegicus [3]) | MAP (Rattus norvegicus [5]) | MAP (Rattus norvegicus [6]) | MAP (Rattus norvegicus [7]) | further results
Cc1nc(C)c2c(n1)N(Cc1ccc(-c3ccccc3-c3nn[nH]n3)cc1)C(=O)CC2O (centres undefined) |  | 55 mmHg | 51 mmHg | 71 mmHg | 54 mmHg | 47 mmHg | MAP (Rattus norvegicus [4]): 41 mmHg
Cc1nc(C)c2c(n1)N(Cc1ccc(-c3ccccc3-c3nnn(C4OC(C(=O)O)C(O)C(O)C4O)n3)cc1)C(=O)CC2 (centres undefined) |  |  |  |  |  |  | inhibition [8]: 3.5%
Cc1nc(C)c2c(O)cc(=O)n(Cc3ccc(-c4ccccc4-c4nn[nH]n4)cc3)c2n1 [ENOLTASOSARTAN] | 0.17 nM |  |  | 66 mmHg | 39 mmHg |  | MAP (Rattus norvegicus [9]): 34 mmHg; MAP (Rattus norvegicus [10]): 67 mmHg
Cc1nc(C)c2c(n1)N(Cc1ccc(-c3ccccc3-c3nnn[nH]3)cc1)C(=O)CC2 [TASOSARTAN] | 1.2 nM | 71 mmHg | 53 mmHg | 81 mmHg | 76 mmHg | 54 mmHg | MAP (Rattus norvegicus [11]): 45 mmHg; MAP (Rattus norvegicus [12]): 37 mmHg; MAP (Rattus norvegicus [13]): 80 mmHg; MAP (Rattus norvegicus [14]): 6 mmHg
